From ChEMBL document CHEMBL1121643, “Pyrazolo[5,1-b]quinazolin-9-ones: a new series of antiallergic agents” (1981) come the findings set out here.

The subject of experiment [1] is Rattus norvegicus. Briefly: Ability to inhibit the passive cutaneous anaphylaxis (PCA) reaction in rats by peroral administration. The format is functional. The procedure, abridged: (§1)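 Rats were sensitized by intradermal antiserum dilutions at several dorsal sites. After 48 h they were challenged iv with 1 mg ovalbumin in 1 mL saline containing 0.25% Evans blue. Drug was suspended in 1% gum tragacanth in saline and given ip or orally 10–15 min before challenge. Rats were killed 30 min later and the mean orthogonal wheal diameter was measured.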

Experiment [2] relates to Rattus norvegicus. Briefly: Inhibition of passive cutaneous anaphylaxis (PCA) reaction in rats by intraperitoneal administration of 5 mg/kg. It is filed as functional. To be noted: ip. In short, it runs like this:
as §1

The test system of experiment [3] is Rattus norvegicus. In words: Ability to inhibit the passive cutaneous anaphylaxis (PCA) reaction in rats by peroral administration of 10 mg/kg. It is filed as functional. To be noted: route oral. In short, it runs like this: as §1
The test system of experiment [4] is Rattus norvegicus. Briefly: Inhibition of the passive cutaneous anaphylaxis (PCA) reaction in rats by intravenous administration of 0.1 mg/kg. The format is functional. In short, it runs like this:
(§2)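 Rats were given intradermal antiserum dilutions on the back. At 48 h, drug dissolved in the challenge solution (1 mg ovalbumin, 0.25% Evans blue, 1 mL saline) was injected iv with the antigen; sodium bicarbonate in slight molar excess was used if needed. Wheal diameters were read 30 min later and plotted against antiserum concentration, with the least-squares line extrapolated to a zero-antiserum base value. Five rats per group.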

Experiment [5] deals with Rattus norvegicus. In words: Ability to inhibit the passive cutaneous anaphylaxis (PCA) reaction in rats by intravenous administration of 0.001 mg/kg. The format is functional. In short, it runs like this:
as §2

Experiment [6] deals with Rattus norvegicus. In words: Inhibition of the passive cutaneous anaphylaxis (PCA) reaction in rats by intravenous administration of 0.01 mg/kg. The format is functional. In short, it runs like this: as §2
For experiment [7], the system named is Rattus norvegicus. Briefly: Ability to inhibit the passive cutaneous anaphylaxis (PCA) reaction in rats by intravenous administration of 0.005 mg/kg. It is filed as functional. The procedure, abridged: as §2
Experiment [8] has as its system Rattus norvegicus. In words: Inhibition of passive cutaneous anaphylaxis (PCA) reaction in rats, peroral administration 5 mg/kg. To be noted: route oral. It is filed as functional. The procedure, abridged:
as §1

Experiment [9] relates to Rattus norvegicus. In words: Ability to inhibit the passive cutaneous anaphylaxis (PCA) reaction in rats by intravenous administration of 0.5 mg/kg. The format is functional. The procedure, abridged: as §2
In experiment [10] the test system is Rattus norvegicus. In words: Ability to inhibit the passive cutaneous anaphylaxis (PCA) reaction in rats by peroral administration of 2 mg/kg. It is filed as functional. As to conditions: read-out: Inhibition, route oral. In short, it runs like this:
as §1

Experiment [11] relates to Rattus norvegicus. Briefly: Ability to inhibit the passive cutaneous anaphylaxis (PCA) reaction in rats by intraperitoneal administration of 1 mg/kg. It is filed as functional. As to conditions: ip. The procedure, abridged: as §1
In experiment [12] the test system is Rattus norvegicus. Briefly: Ability to inhibit the passive cutaneous anaphylaxis (PCA) reaction in rats by peroral administration of 1 mg/kg. The format is functional. To be noted: route oral. In short, it runs like this: as §1
Experiment [13] concerns Rattus norvegicus. Briefly: Ability to inhibit the passive cutaneous anaphylaxis (PCA) reaction in rats by intravenous administration of 0.01 mg/kg. The format is functional. The procedure, abridged:
as §2

The subject of experiment [14] is Rattus norvegicus. Briefly: Ability to inhibit the passive cutaneous anaphylaxis (PCA) reaction in rats by intraperitoneal administration of 5 mg/kg. It is filed as functional. To be noted: ip. The procedure, abridged:
as §1

Experiment [15] has as its system Rattus norvegicus. Briefly: Ability to inhibit the passive cutaneous anaphylaxis (PCA) reaction in rats by peroral administration of 5 mg/kg. The format is functional. As to conditions: route oral. In short, it runs like this: as §1
Experiment [16] deals with Rattus norvegicus. In words: Ability to inhibit the passive cutaneous anaphylaxis (PCA) reaction in rats by intravenous administration of 1.5 mg/kg. The format is functional. The procedure, abridged: as §2
The test system of experiment [17] is Rattus norvegicus. Briefly: Ability to inhibit the passive cutaneous anaphylaxis (PCA) reaction in rats by peroral administration; Inactive. It is filed as functional, organism-based. In short, it runs like this: as §1

Activity calls are given as the source filed them. The rule behind the calls is not given here.

Consider `Cn1c2ccccc2c(=O)n2nc(C(=O)Nc3nn[nH]n3)cc12`, for which the Inhibition (as a rule, the drop in the measured response relative to a control, in per cent) with Rattus norvegicus [1] was determined as 0%. In the experiment on Rattus norvegicus [2], this compound showed an inhibition in vivo at 5 mg/kg of 51%.

`COc1ccc2nc3cc(C(=O)Nc4nn[nH]n4)nn3c(O)c2c1` yielded an inhibition in vivo at 10 mg/kg with Rattus norvegicus [3] of 43%. The inhibition in vivo at 5 mg/kg with Rattus norvegicus [2] worked out at 80%. This compound gave an inhibition in vivo at 0.1 mg/kg in the experiment with Rattus norvegicus [4] of 90%.

In the case of `COc1cccc2c(O)n3nc(C(=O)O)cc3nc12`, the inhibition in vivo at 0.001 mg/kg in the experiment with Rattus norvegicus [5] came out at 8%. This compound also gave an inhibition in vivo at 0.01 mg/kg with Rattus norvegicus [6] of 74%. Moreover, in the experiment on Rattus norvegicus [3], the inhibition in vivo at 10 mg/kg is 62%. Further, in the experiment on Rattus norvegicus [7], the inhibition in vivo at 0.005 mg/kg is 31%. Also, the inhibition in vivo at 5 mg/kg with Rattus norvegicus [8] was found to be 79%; in the experiment on Rattus norvegicus [2] it was 70%. The compound further came in with an inhibition in vivo at 0.1 mg/kg in the experiment on Rattus norvegicus [4] of 100%.

Compound `Cn1c2ccc(Cl)cc2c(=O)n2nc(C(=O)O)cc12` gave an inhibition in vivo at 0.5 mg/kg with Rattus norvegicus [9] of 70%. Besides, the inhibition in vivo at 2 mg/kg with Rattus norvegicus [10] was determined as 9%. The inhibition in vivo at 1 mg/kg with Rattus norvegicus [11] (read-out: Inhibition) was 59%.

Consider `O=C(O)c1cc2nc3ccccc3c(O)n2n1`, for which the inhibition in vivo at 1 mg/kg with Rattus norvegicus [11] came to 55%; in the experiment with Rattus norvegicus [12], 23%. Moreover, the values for the inhibition in vivo at 5 mg/kg in the experiment with Rattus norvegicus [8] and with Rattus norvegicus [2] were 5% and 100%, respectively. For the same compound, in the experiment with Rattus norvegicus [4], the inhibition in vivo at 0.1 mg/kg is 54%. The compound also gave an inhibition in vivo at 0.01 mg/kg in the experiment on Rattus norvegicus [13] of 0%.

In the experiment with Rattus norvegicus [9], `Cn1c2ccccc2c(=O)n2nc(C(=O)O)cc12` yielded an inhibition in vivo at 0.5 mg/kg of 100%. In addition, the inhibition in vivo at 5 mg/kg in the experiment with Rattus norvegicus [14] came to 100%; in the experiment with Rattus norvegicus [15], 40%.

Take `O=C(O)c1cc(=O)c2c(OCC(O)COc3cccc4oc(C(=O)O)cc(=O)c34)cccc2o1` [CROMOLYN SODIUM]: the inhibition in vivo at 1.5 mg/kg in the experiment on Rattus norvegicus [16] is 50%. The inhibition entry in the experiment on Rattus norvegicus [17] was “inactive”.

With `COc1ccc2nc3cc(-c4nn[nH]n4)nn3c(O)c2c1`, the inhibition in vivo at 5 mg/kg in the experiment with Rattus norvegicus [2] turned out to be 87%. The compound further returned an inhibition in vivo at 1 mg/kg in the experiment on Rattus norvegicus [12] of 21%.
